Measurements of several laboratories.
Cell line: HepG2
Observed: cell growth or viability

| Compound | technique | tested at | time | measurement | result |
| --- | --- | --- | --- | --- | --- |
| Cc1ccc(-c2cc(-c3ccc4oc(=O)cc(C)c4c3O)nc(N)n2)cc1 | MTT | 8 µg/mL | 72 h | inhibition | 0% |
| CCn1cc(-c2nc(C)no2)c(=O)c2cc(F)c(N3CCC(C)CC3)cc21 | ATP luminescence | – | 48 h | EC50 | > 40 µM |
| CCOc1cc(-c2nc3ccccc3[nH]2)ccc1O | MTT | – | 48 h | IC50 | 42.5 µM |
| CCn1cc(-c2nc(C)no2)c(=O)c2cc(F)c(N3CCC(c4ccccc4)CC3)cc21 | ATP luminescence | – | 48 h | EC50 | > 40 µM |
| CCOC(=O)c1ccc(NC(=O)C2=C3C(=Nc4ccccc43)NC2=O)cc1 | MTT | 3.125 µM | 24 h | viability | 100% |
| Clc1ccccc1-c1nc2ccccc2[nH]1 | MTT | – | 48 h | IC50 | 31.5 µM |
| Cc1cc(=O)oc2ccc(-c3cc(-c4cccc(Cl)c4)nc(N)n3)c(O)c12 | MTT | 128 µg/mL | 72 h | inhibition | 31% |
| O=C(CN1C(=O)/C(=C/c2ccccc2)SC1=S)Nc1ccccc1 | MTT | 10 µM | – | inhibition | 31.3% |
| CCn1cc(-c2ccccn2)c(=O)c2cc(F)c(N3CCC(C)CC3)cc21 | ATP luminescence | – | 48 h | EC50 | > 40 µM |
| COc1cccc2c1C(=O)c1c(O)c3c(c(O)c1C2=O)C[C@@](O)(C(=O)CO)C[C@@H]3O[C@H]1C[C@H](N)[C@H](O)[C@H](C)O1 | MTT | – | 48 h | IC50 | 0.12 µg/mL |
| COc1ccc(C=NNC(=O)c2sc(Nc3ccccc3)c(C(=O)Nc3ccc(OC)cc3)c2NC(C)=O)cc1 | SRB | 0.1 µM | 48 h | viability | 76.5% |
| O=C(CN1C(=O)/C(=C/c2cccc(Br)c2)SC1=S)Nc1ccccc1 | MTT | 10 µM | – | inhibition | 12.7% |
| CCOC(=O)c1ccc(-n2c(C)cc(/C=C/c3ccc(OC)cc3)c(C#N)c2=O)cc1 | MTT | 3.125 µM | 24 h | viability | 100% |
| COc1ccc(-c2cc(-c3ccc4oc(=O)cc(C)c4c3O)nc(N)n2)cc1 | MTT | 128 µg/mL | 72 h | inhibition | 40% |
| Cc1cc(Nc2ccc(C(=O)N/N=C/c3ccccc3)cc2)c2cccc(O)c2n1 | MTT | 20 µM | – | inhibition | 48.9% |
| CCn1cc(-c2nc(C)no2)c(=O)c2cc(F)c(N3CCC(Cc4ccccc4)CC3)cc21 | ATP luminescence | – | 48 h | EC50 | > 40 µM |
| Cc1ccc2nc(-c3ccc([N+](=O)[O-])cc3)n(Cc3ccc(Cl)cc3)c2c1 | MTT | – | – | IC50 | 5.53 µM |
| CCOC(=O)c1ccc(-n2c(N)c(C#N)c(CC#N)c(C#N)c2=O)cc1 | MTT | 100 µM | 24 h | viability | 24.5% |
| COc1ccc(NC(=O)c2c(Nc3ccccc3)sc(C#N)c2NC(=O)CNc2ccc(O)cc2)cc1 | SRB | 10 nM | 48 h | viability | 92.1% |
| CCOc1cc(-c2nc3ccc(C)cc3[nH]2)ccc1O | MTT | – | 48 h | IC50 | 77.1 µM |
| COc1ccc(NC(=O)c2c(Nc3ccccc3)sc(C(=O)NN=Cc3ccc(OC)c(O)c3)c2NC(C)=O)cc1 | SRB | 10 µM | 48 h | viability | 31.6% |
| C[C@H]1[C@@H](CC(=O)NCC(=O)N[C@@H](CC(=O)NC(C)(C)C)C(=O)NCCNC(=O)c2cc(-c3ccccc3F)ccc2F)O[C@@H]2O[C@@]3(C)CC[C@H]4[C@H](C)CC[C@@H]1[C@@]24OO3 | ATP luminescence | – | 72 h | EC50 | 5.8 µM |
| Cc1cc(=O)oc2ccc(-c3cc(-c4ccccc4)nc(N)n3)c(O)c12 | MTT | 32 µg/mL | 72 h | inhibition | 5% |

| Compound | technique | tested at | time | measurement | result |
| --- | --- | --- | --- | --- | --- |
| COc1cccc(NC(=O)CN2C(=O)/C(=C/c3ccco3)SC2=S)c1 | MTT | 10 µM | – | inhibition | 5.43% |
| COc1ccc(NC(=O)c2c(Nc3ccccc3)sc(C#N)c2NC(=O)CNc2ccccc2[N+](=O)[O-])cc1 | SRB | 100 µM | 48 h | viability | 89.7% |
| CC(C)(CO)Cn1nc(-c2ccc3nc(OC4CC4)ccc3c2)c2c(N)ncnc21 | – | – | – | GI50 | > 10 µM |
| COc1cccc2c1C(=O)c1c(O)c3c(c(O)c1C2=O)C[C@@](O)(C(=O)CO)C[C@@H]3O[C@H]1C[C@H](N)[C@H](O)[C@H](C)O1 | MTT | 100 µM | 24 h | viability | 6.3% |
| Cc1cc(Nc2ccc(C(=O)N/N=C/c3ccc(N(C)C)cc3)cc2)c2cccc(O)c2n1 | MTT | 20 µM | – | inhibition | 40.8% |
| Cc1cc(=O)oc2ccc(-c3cc(-c4ccc(Cl)cc4)nc(N)n3)c(O)c12 | MTT | 128 µg/mL | 72 h | inhibition | 87% |
| CSc1ccc(-c2nc3ccc(C)cc3[nH]2)cc1 | MTT | – | 48 h | IC50 | > 100 µM |
| COc1ccccc1/C=C1\SC(=S)N(CC(=O)Nc2ccccc2)C1=O | MTT | 10 µM | – | inhibition | 25.6% |
| COc1cccc(-c2nc3ccccc3[nH]2)c1 | MTT | – | 48 h | IC50 | 47.1 µM |
| Cc1cc(=O)oc2ccc(-c3cc(-c4cccs4)nc(N)n3)c(O)c12 | MTT | 8 µg/mL | 72 h | inhibition | 0% |
| Cc1ccc(/C=N/NC(=O)c2ccc(Nc3cc(C)nc4c(O)cccc34)cc2)cc1 | MTT | 20 µM | – | inhibition | 41.3% |
| O=C(CN1C(=O)/C(=C/c2ccccc2O)SC1=S)Nc1ccccc1 | MTT | 10 µM | – | inhibition | 26.4% |
| CCOC(=O)c1ccc(-n2c(-c3ccc(C)cc3)cc(-c3ccc(O)cc3)c(C#N)c2=O)cc1 | MTT | 3.125 µM | 24 h | viability | 88% |
| CC(=O)Nc1cccc(-n2c(=O)n(C3CC3)c(=O)c3c(Nc4ccc(I)cc4F)n(C)c(=O)c(C)c32)c1 | resazurin | 780 pM | 72 h | viability | 99.5% |
| O=C(CN1C(=O)/C(=C/c2ccc(F)cc2)SC1=S)Nc1ccccc1 | MTT | 10 µM | – | inhibition | 6.59% |
| COc1ccc(NC(=O)c2c(Nc3ccccc3)sc(C#N)c2NC(=O)CNc2ccc(OC)c(OC)c2)cc1 | SRB | 10 µM | 48 h | viability | 71.4% |
| Cc1ccc2nc(-c3cccc([N+](=O)[O-])c3)[nH]c2c1 | MTT | – | 48 h | IC50 | 71.4 µM |
| COc1ccc(NC(=O)c2c(Nc3ccccc3)sc(C(=O)NN=Cc3ccccc3)c2NC(C)=O)cc1 | SRB | 1 µM | 48 h | viability | 72% |
| CCOC(=O)c1ccc(N2C(N)=C(C#N)C3(C(=O)Nc4ccccc43)C(C#N)=C2O)cc1 (stereo not shown) | MTT | 25 µM | 24 h | viability | 23.5% |
| COc1ccc(NC(=O)c2c(Nc3ccccc3)sc(C(=O)NN=Cc3cc(OC)c(OC)c(OC)c3)c2NC(C)=O)cc1 | SRB | 100 µM | 48 h | viability | 33.9% |
| CCOC(=O)c1cn(CC)c2cc(N3CCC(Cc4ccccc4)CC3)c(F)cc2c1=O | ATP luminescence | – | 48 h | EC50 | > 40 µM |
| Cc1ccc2nc(-c3ccc(Cl)c(Cl)c3)n(Cc3ccccc3)c2c1 | MTT | – | – | IC50 | > 100 µM |
| COc1ccc(NC(=O)c2c(Nc3ccccc3)sc(C(=O)NN=Cc3ccc(Cl)cc3)c2NC(C)=O)cc1 | SRB | 1 nM | 48 h | viability | 100% |
